Reference: ChEMBL document CHEMBL3784930, “Design, synthesis and biological evaluation of N,N-3-phenyl-3-benzylaminopropanamide derivatives as novel cholesteryl ester transfer protein inhibitor” (Bioorg Med Chem, 2016)
pIC50: −log10 of the molar value. Values belong to the compound of their own block, whether it stands above or below them.

Assays:
[1] = target: T1, Cholesteryl ester transfer protein (Homo sapiens, UniProt P11597); test: Inhibition of full-length human recombinant CETP expressed in CHO cells by BODIPY-CE fluorescence assay; format: cell-based
T1 sequence (P11597 whole entry): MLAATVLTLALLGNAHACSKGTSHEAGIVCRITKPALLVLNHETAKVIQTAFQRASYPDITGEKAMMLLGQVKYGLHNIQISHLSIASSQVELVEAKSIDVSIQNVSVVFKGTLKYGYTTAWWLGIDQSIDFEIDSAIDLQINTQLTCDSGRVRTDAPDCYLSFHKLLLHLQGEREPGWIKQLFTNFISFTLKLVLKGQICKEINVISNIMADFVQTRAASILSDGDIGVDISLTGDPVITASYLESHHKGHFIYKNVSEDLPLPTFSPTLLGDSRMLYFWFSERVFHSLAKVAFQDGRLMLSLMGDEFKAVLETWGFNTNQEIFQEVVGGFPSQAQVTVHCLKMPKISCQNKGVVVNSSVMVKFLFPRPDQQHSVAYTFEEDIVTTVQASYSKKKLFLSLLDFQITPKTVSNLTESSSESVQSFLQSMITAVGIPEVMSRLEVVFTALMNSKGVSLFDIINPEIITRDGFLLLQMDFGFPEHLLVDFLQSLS

Syrian golden hamster [2] = test: Antidyslipidemic activity in high cholesterol/lipid diet fed golden syrian hamster assessed as increase in HDL-cholesterol levels at 30 mg/kg/day, po administered for 2 weeks relative to control; format: functional, Mesocricetus auratus
Summary of the method: (§1)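 Male Golden Syrian hamsters (8 weeks old, 120-130 g) were randomized by weight into control and treated groups (n = 6). Dyslipidemia was induced with a high cholesterol and lipid diet for 5 weeks. Dosing was oral at 30 mg/kg/day for two weeks in ethanol/cremophor/saline 5:5:90. Blood was drawn from the orbit, and serum lipid levels were compared with controls.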

Syrian golden hamster [3] = test: Antidyslipidemic activity in high cholesterol/lipid diet fed golden syrian hamster assessed as reduction in LDL-cholesterol levels at 30 mg/kg/day, po administered for 2 weeks relative to control; format: functional, Mesocricetus auratus; parameters: scale not given: the % may be the effect or the level left; summary of the method: as §1
Homo sapiens [4] = species: Homo sapiens; test: Increase in HDL-cholestrol levels in mild dyslipidemia patient at 10 mg; format: functional
Homo sapiens [5] = species: Homo sapiens; test: Reduction in LDL-cholestrol levels in mild dyslipidemia patient at 5 to 10 mg; format: functional; parameters: scale not given: the % may be the effect or the level left
[6] = target: Cholesteryl ester transfer protein (Homo sapiens) (UniProt P11597); test: Inhibition of recombinant CETP by BODIPY-CE fluorescence assay
Homo sapiens [7] = test: In vivo inhibition of CETP in human whole plasma at 120 mg for 14 days; format: functional, organism-based; conditions: 336 h

pIC50 [1]: 4.85
SMILES: O=C(CCN(Cc1ccc(F)cc1)c1ccc(Cl)c(Cl)c1)N1CCOCC1

pIC50 [1]: 4.71
SMILES: CCc1cc(N(CCC(=O)N2CCN(c3ccccc3)CC2)Cc2ccc(F)cc2)ccc1Cl

pIC50 [1]: 5.46
SMILES: COc1ccc(N2CCN(C(=O)CCN(Cc3ccc(F)cc3)c3ccc(Cl)c(Cl)c3)CC2)cc1

pIC50 [6]: 5.09
SMILES: COc1ccc(C(CC(=O)c2ccccc2)Nc2ccc(Cl)cc2)cc1OC (configuration not stated)

pIC50 [1]: 4.86
SMILES: Cc1cc(N(CCC(=O)N2CCN(c3ccccc3)CC2)Cc2ccc(F)cc2)ccc1Br

pIC50 [1]: 5.14
SMILES: COc1ccc(N2CCN(C(=O)CCN(Cc3ccc(F)cc3)c3cccc(-c4ccccc4)c3)CC2)cc1

pIC50 [1]: 5.28
SMILES: O=C(CCN(Cc1ccc(F)cc1)c1ccc(Cl)c(Cl)c1)N1CCN(c2ccccc2)CC1

pIC50 [1]: 5.51
SMILES: CCOC(=O)c1ccc(N2CCN(C(=O)CCN(Cc3ccc(F)cc3)c3cccc(-c4ccccc4)c3)CC2)cc1

pIC50 [1]: < 4.30
SMILES: CCCCN(CC1CC1)C(=O)CCN(Cc1ccc(F)cc1)c1ccc(Cl)c(Cl)c1

Further lines, the compound ahead of its results:

SMILES: O=C(CCN(Cc1ccc(F)cc1)c1cccc(-c2ccccc2)c1)N1CCN(c2ccccc2)CC1
pIC50 [1]: 4.95

SMILES: COc1ccc(N2CCN(C(=O)CCN(Cc3ccc(F)cc3)c3cccc(Oc4ccccc4)c3)CC2)cc1
pIC50 [1]: 5.55

SMILES: O=C(CCN(Cc1ccc(F)cc1)c1ccc(Cl)c(Cl)c1)NC1CC1
pIC50 [1]: < 4.30

SMILES: CC(C)(C)NC(=O)CCN(Cc1ccc(F)cc1)c1ccc(Cl)c(Cl)c1
pIC50 [1]: 4.53

SMILES: CCOC(=O)c1ccc(N2CCN(C(=O)CCN(Cc3ccc(F)cc3)c3cccc(Oc4ccccc4)c3)CC2)cc1
Activity (Syrian golden hamster [2]): 21.7% | Activity (Syrian golden hamster [3]): 24.6%

SMILES: CCOC(=O)N1c2ccc(C(F)(F)F)cc2[C@@H](N(Cc2cc(C(F)(F)F)cc(C(F)(F)F)c2)c2ncc(OCCCC(=O)O)cn2)C[C@H]1CC [OBICETRAPIB]
Activity (Homo sapiens [4]): 179.1% | Activity (Homo sapiens [5]): 45.3%

SMILES: O=C(CCN(Cc1ccc(F)cc1)c1ccc(Cl)c(Cl)c1)NC1CCCCC1
pIC50 [1]: 4.97

SMILES: CCOC(=O)c1ccc(N2CCN(C(=O)CCN(Cc3ccc(F)cc3)c3ccc(Cl)c(Cl)c3)CC2)cc1
pIC50 [1]: 5.55

SMILES: O=C(CCN(Cc1ccc(F)cc1)c1ccc(Cl)c(Cl)c1)N1CCN(c2ncccn2)CC1
pIC50 [1]: 4.93

SMILES: O=C(CCN(Cc1ccc(F)cc1)c1ccc(Cl)c(C(F)(F)F)c1)N1CCN(c2ccccc2)CC1
pIC50 [1]: 4.42

SMILES: CCOC(=O)N1c2ccc(C(F)(F)F)cc2[C@@H](N(Cc2cc(C(F)(F)F)cc(C(F)(F)F)c2)C(=O)OC)C[C@H]1CC [TORCETRAPIB]
pIC50 (Homo sapiens [7]): 7.30
